Measured values as given in ChEMBL document CHEMBL4308887, “Synthesis and biological evaluation of clovamide analogues with catechol functionality as potent Parkinson's disease agents in vitro and in vivo” (Bioorg Med Chem Lett, 2019).
Activity calls are given as the source filed them. No cut-off for these calls is given here.

How the values were obtained:
[1] = system: Mus musculus; assay: Anti-parkinson's activity in MPTP-induced C57Bl/6 mouse model of Parkinson's disease assessed as decrease in cleaved caspase3 expression in substantia nigra at 10 to 20 mg/kg, ig pretreated for 10 days followed by MPTP challenge measured 10 days post MPTP addition by Western blot analysis; type: functional, organism-based
Outline: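 Substantia nigra from MPTP mice. Bax, Bcl-2 and cleaved caspase-3 measured by western blot, with Bcl-2/Bax ratio by densitometry. Mean ± S.D., n = 6 mice/group.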

[2] = system: SH-SY5Y; assay: Neuroprotection against H2O2-induced toxicity in human SH-SY5Y cells assessed as decrease in LDH release preincubated for 6 hrs followed by H2O2 addition and measured after 24 hrs; type: functional, cell-based
Outline: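 Cells pretreated with test agent (1 or 10 μM), then 600 μM H₂O₂; plasma membrane damage read as LDH leakage into medium (U/L). DMSO below 0.1% in all groups. Mean ± S.E.M. of three independent experiments.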

[3] = system: SH-SY5Y; assay: Induction of apoptosis in non-stimulated human SH-SY5Y cells assessed as necrotic cells at 10 uM measured after 6 hrs by Annexin V-FITC/propidium iodide staining based flow cytometry (reference value: 0.6%); type: cell-based
[4] = MRT in Sprague-Dawley rat at 25 mg/kg, po by LC-MS/MS analysis; type: ADME, organism-based; details: in vivo
Outline: (§1)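 Male Sprague–Dawley rats dosed with 1 at 5 mg/kg i.v. (vehicle 5% DMSO, 2% F68, 93% saline) or 25 mg/kg p.o. (0.5% methylcellulose with 1% Tween 80). Orbital blood sampled at 0.083–24 h, 12 time points. Plasma PK parameters derived. Mean ± SD, n = 3.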

[5] = Activation of PI3K/Akt/mTOR signaling in human SH-SY5Y cells assessed as increase in AKT phosphorylation after 5 to 360 mins by Western blot analysis; type: cell-based
Outline: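 SH-SY5Y cells, unstimulated, exposed to 1 for 5, 15, 30, 60, 120, 240 or 360 min. Phospho-AKT and phospho-mTOR measured by western blot, reported as p-AKT/t-AKT and p-mTOR/t-mTOR ratios after densitometry. Mean ± S.E.M. of three independent experiments.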

[6] = Activation of PI3K/Akt/mTOR signaling in human SH-SY5Y cells assessed as up regulation of H2O2-induced HO-1 expression at 10 uM preincubated for 6 hrs followed by H2O2 addition and after 24 hrs in presence of JNK inhibitor SP600125 by Western blot analysis; type: cell-based
Outline: (§2)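 SH-SY5Y cells preincubated 1 h with one inhibitor: SB203580 10 μM, LY294002 5 μM, U0126 10 μM, SP600125 5 μM or rapamycin 100 nM. Then 1 (10 μM) for 6 h, then 600 μM H₂O₂. HO-1 measured by western blot and densitometry. Mean ± S.E.M., three independent experiments.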

[7] = Activation of PI3K/Akt/mTOR signaling in human SH-SY5Y cells assessed as up regulation of HO-1 expression at 1 uM after 24 hrs by Western blot analysis relative to control; type: cell-based
Outline: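 HO-1 western blot in SH-SY5Y cells incubated 24 h with 1 at 0.1, 1 or 10 μM, without H₂O₂. Band densitometry expressed as % of control. Mean ± S.E.M. from three independent experiments.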

[8] = system: SH-SY5Y; assay: Induction of apoptosis in non-stimulated human SH-SY5Y cells assessed as late apoptotic cells at 10 uM measured after 6 hrs by Annexin V-FITC/propidium iodide staining based flow cytometry (reference value: 2.3%); type: cell-based
[9] = system: SH-SY5Y; assay: Protection against H2O2-induced apoptosis in human SH-SY5Y cells assessed as decrease in cleaved caspase3 expression preincubated for 6 hrs followed by H2O2 addition and measured after 24 hrs by Western blot analysis; type: functional, cell-based
Outline: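 Western blot of Bax, Bcl-2 and cleaved caspase-3 in SH-SY5Y after pretreatment (1, 10 μM) and 600 μM H₂O₂. β-actin internal standard; Bax/Bcl-2 ratio from densitometry. Mean ± S.E.M., three independent experiments.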

[10] = Clearance in Sprague-Dawley rat at 5 mg/kg, iv by LC-MS/MS analysis; type: ADME, organism-based; details: in vivo; outline: as §1
[11] = Oral bioavailability in Sprague-Dawley rat at 25 mg/kg by LC-MS/MS analysis; type: ADME, organism-based; details: in vivo
Outline: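 Male Sprague–Dawley rats (n = 3) dosed i.v. 5 mg/kg (5% DMSO, 2% F68, 93% saline) or p.o. 25 mg/kg (0.5% methylcellulose, 1% Tween 80). Orbital blood at 0.083–24 h (12 points). Plasma concentration–time profiles gave Cl, Vdss, AUC, T1/2, Tmax, Cmax, MRT and absolute F.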

[12] = system: SH-SY5Y; assay: Induction of apoptosis in non-stimulated human SH-SY5Y cells assessed as effect on ratio of Bax/Bcl2 expression at 1 to 10 uM measured after 6 hrs by Western blot analysis; type: cell-based
Outline: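 Bax, Bcl-2 and cleaved caspase-3 measured by western blot in SH-SY5Y cells given 1 alone, with β-actin as internal standard. Mean ± S.E.M. of three independent experiments.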

[13] = Activation of PI3K/Akt/mTOR signaling in human SH-SY5Y cells assessed as up regulation of H2O2-induced HO-1 expression at 10 uM preincubated for 6 hrs followed by H2O2 addition and after 24 hrs in presence of PI3K/Akt/mTOR inhibitor LY294002 by Western blot analysis; type: cell-based; outline: as §2
[14] = system: SH-SY5Y; assay: Induction of apoptosis in non-stimulated human SH-SY5Y cells assessed as early apoptotic cells at 10 uM measured after 6 hrs by Annexin V-FITC/propidium iodide staining based flow cytometry (reference value: 4.5%); type: cell-based
[15] = system: SH-SY5Y; assay: Protection against H2O2-induced mitochondrial dysfunction in human SH-SY5Y cells assessed as mitochondrial membrane potential at 1 uM preincubated for 6 hrs followed by H2O2 addition and measured after 24 hrs by Rh123 staining based flow cytometry (reference value: 26.31 +/- 3.32%); type: functional
Outline: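 ΔΨm examined by inverted fluorescence microscopy and flow cytometry after pretreatment (1, 10 μM) and 600 μM H₂O₂. Reported as % of control. Mean ± S.E.M., three independent experiments.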

[16] = Activation of PI3K/Akt/mTOR signaling in human SH-SY5Y cells assessed as up regulation of H2O2-induced HO-1 expression at 1 uM preincubated for 6 hrs followed by H2O2 addition and after 24 hrs by Western blot analysis (reference value: 181.53 +/- 24.67%); type: cell-based
Outline: (§3)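 SH-SY5Y cells pretreated 6 h with 1 (1 or 10 μM), then exposed to 600 μM H₂O₂ for 24 h. HO-1 measured by western blot with densitometry and expressed as % of control. Mean ± S.E.M., three independent experiments.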

[17] = system: SH-SY5Y; assay: Protection against H2O2-induced apoptosis in human SH-SY5Y cells assessed as viable cells at 1 uM preincubated for 6 hrs followed by H2O2 addition and measured after 24 hrs by Annexin V-FITC/propidium iodide staining based flow cytometry (reference value: 12.4%); type: functional; details: read-out: Activity
[18] = Activation of PI3K/Akt/mTOR signaling in human SH-SY5Y cells assessed as up regulation of H2O2-induced HO-1 expression at 10 uM preincubated for 6 hrs followed by H2O2 addition and after 24 hrs by Western blot analysis (reference value: 181.53 +/- 24.67%); type: cell-based; outline: as §3

SMILES: COC(=O)[C@H](Cc1ccccc1)NC(=O)/C=C/c1ccc(O)c(O)c1 [N-CAFFEOYL-PHENYLALANINE METHYL ESTER]
- Activity [1]: Active
- Activity [2]: Dose-dependent effect
- Activity [3]: 1.1%
- MRT [4]: 3.06 h
- Activity [5]: Active
- Activity [6]: Active
- Activity [7]: 155%
- Activity [8]: 2.7%
- Activity [9]: Dose-dependent effect
- clearance [10]: 25.5 mL/min/kg
- bioavailability [11]: 15.2%
- Activity [12]: Non-Toxic
- Activity [13]: inactive
- Activity [14]: 1.4%
- Activity [15]: 79.4%
- Activity [16]: 274%
- viability at 1 µM [17]: 72%
- Activity [18]: 325%
